# ChEMBL document CHEMBL3271979, “Inhibition of solid tumors by nitrosoureas. 1. Lewis lung carcinoma” (1977)
# Activity calls are given as the source filed them. No cut-off for these calls is given here.
# Columns and labels:
# [1] = system: Mus musculus; experiment: Antitumor activity against mouse advanced Lewis lung carcinoma allografted in ip dosed BDF1 mouse assessed as disease cure administered as single dose on day 6 or 7 post-tumor implantation; assay type: functional, organism-based
# Procedure, shortened: (§1)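 BDF1 mice (C57Blk/6 × DBA/2) implanted sc by trocar with Lewis lung tumor fragments of about 40 mg, taken only from bacteriologically sterile donor tumors. Mice bearing tumors of about 400 mg (day 6-7) were selected. Each received a single ip dose on day 7, at or below the LD10 in normal mice. Groups were of 10 mice. Tumor weight was taken from calipers as w = ab²/2, measured at least twice weekly. Matched non-tumor mice served as toxicity controls.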
# [2] = system: Mus musculus; experiment: (§2) Antitumor activity against mouse early Lewis lung carcinoma allografted in ip dosed BDF1 mouse assessed as disease cure administered as single dose on 1 or 2 days post-tumor implantation measured for 80 days post-drug treatment; assay type: functional
# Procedure, shortened: (§3)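 BDF1 mice implanted sc by trocar with ~40 mg Lewis lung fragments from sterile donor tumors. A single ip dose was given on day 1 or 2 after implant, in water or saline vehicle. Cures were scored in animals observed for at least 80 days after treatment. Drug-toxicity controls were matched non-tumor-bearing mice monitored for body weight and deaths.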
# [3] = Antitumor activity against mouse advanced Lewis lung carcinoma allografted in BDF1 mouse assessed as increase in host life span at 13 mg/kg, ip administered as single dose on 7th day post-tumor implantation; assay type: functional; conditions: route intraperitoneal
# Procedure, shortened: (§4)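 BDF1 mice (C57Blk/6 × DBA/2) implanted sc by trocar with about 40 mg Lewis lung tumor fragments from bacteriologically sterile donors. Advanced-disease groups held tumors of about 400 mg by day 6-7, sized by caliper (w = ab²/2). Single ip injection on day 7, in water or saline vehicle, at or below the LD10 in normal mice. Tumors measured at least twice weekly.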
# [4] = system: Mus musculus; experiment: Antitumor activity against mouse early Lewis lung carcinoma allografted in ip dosed BDF1 mouse administered as single dose on 1 or 2 days post-tumor implantation measured for 80 days post-drug treatment; assay type: functional, organism-based; procedure, shortened: as §3
# [5] = Ratio of ED50 for antitumor activity against mouse L1210 cells allografted in ip dosed mouse to LD10 for mouse
# [6] = system: Mus musculus; experiment: Antitumor activity against mouse advanced Lewis lung carcinoma allografted in BDF1 mouse assessed as complete regression of established tumor at 13 mg/kg, ip administered as single dose on 7th day post-tumor implantation; assay type: functional, organism-based; parameters: dose 13 mg/kg; procedure, shortened: as §4
# [7] = system: Mus musculus; experiment: Antitumor activity against mouse advanced Lewis lung carcinoma allografted in ip dosed BDF1 mouse assessed as complete regression of established tumor administered as single dose on day 6 or 7 post-tumor implantation; assay type: functional, organism-based; procedure, shortened: as §1
# [8] = system: Mus musculus; experiment: Antitumor activity against mouse advanced Lewis lung carcinoma allografted in BDF1 mouse assessed as disease cure at 13 mg/kg, ip administered as single dose on 7th day post-tumor implantation measured for 80 days post-drug treatment; assay type: functional, organism-based; parameters: dose 13 mg/kg; procedure, shortened: as §4
# [9] = Antitumor activity against mouse advanced Lewis lung carcinoma allografted in ip dosed BDF1 mouse assessed as increase in host lifespan administered as single dose on day 6 or 7 post-tumor implantation; assay type: functional
# Procedure, shortened: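 Advanced Lewis lung model: about 40 mg fragments implanted sc by trocar into BDF1 mice, and mice with tumors of about 400 mg (day 6-7) selected. Tumor weight from calipers, w = ab²/2. Agent given as one ip dose in distilled water or physiological saline. Nontumor-bearing mice received matching doses as toxicity controls.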
# [10] = as §2; assay type: functional; procedure, shortened: as §3
# [11] = Antitumor activity against mouse early Lewis lung carcinoma allografted in BDF1 mouse assessed as time delay in tumor growth at 60 mg/kg, ip administered as single dose on 1 or 2 days post-tumor implantation; assay type: functional; conditions: route intraperitoneal
# Procedure, shortened: (§5)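 BDF1 mice (C57Blk/6 × DBA/2) implanted sc by trocar with ~40 mg Lewis lung tumor fragments from bacteriologically sterile donors. A single ip dose was given on day 1 or 2, as a solution or suspension in water or saline with suspending agent, at ≤0.5 ml. Tumors were measured by caliper at least twice weekly, with weight = ab²/2. Delay was taken as the days for the tumor to reach 1 g.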
# [12] = Antitumor activity against mouse early Lewis lung carcinoma allografted in BDF1 mouse assessed as time delay in tumor growth at 40 mg/kg, ip administered as single dose on 1 or 2 days post-tumor implantation; assay type: functional; conditions: route intraperitoneal; procedure, shortened: as §5
# [13] = Antitumor activity against mouse advanced Lewis lung carcinoma allografted in BDF1 mouse assessed as increase in host life span at 40 mg/kg, ip administered as single dose on 7th day post-tumor implantation; assay type: functional; conditions: route intraperitoneal; procedure, shortened: as §4
# [14] = system: Mus musculus; experiment: Antitumor activity against mouse advanced Lewis lung carcinoma allografted in BDF1 mouse assessed as disease cure at 60 mg/kg, ip administered as single dose on 7th day post-tumor implantation measured for 80 days post-drug treatment; assay type: functional, organism-based; parameters: dose 60 mg/kg; procedure, shortened: as §1
# [15] = system: Mus musculus; experiment: Antitumor activity against mouse advanced Lewis lung carcinoma allografted in BDF1 mouse assessed as complete regression of established tumor at 40 mg/kg, ip administered as single dose on 7th day post-tumor implantation; assay type: functional, organism-based; parameters: dose 40 mg/kg; procedure, shortened: as §1
# [16] = Antitumor activity against mouse early Lewis lung carcinoma allografted in BDF1 mouse assessed as increase in host life span at 40 mg/kg, ip administered as single dose on 1 or 2 days post-tumor implantation; assay type: functional; conditions: route intraperitoneal
# Procedure, shortened: (§6)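 BDF1 mice (C57Blk/6 × DBA/2) implanted sc by trocar with ~40 mg Lewis lung tumor fragments from bacteriologically sterile donor tumors. Single ip dose on day 1 or 2, as a solution or suspension in water (CMC or gum acacia) or saline (HPC or Tween 80). Read-out is […]. Same-dose toxicity controls were run in nontumor-bearing mice.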
# [17] = Antitumor activity against mouse advanced Lewis lung carcinoma allografted in BDF1 mouse assessed as increase in host life span at 60 mg/kg, ip administered as single dose on 7th day post-tumor implantation; assay type: functional; conditions: route intraperitoneal; procedure, shortened: as §4
# [18] = system: Mus musculus; experiment: Antitumor activity against mouse advanced Lewis lung carcinoma allografted in BDF1 mouse assessed as complete regression of established tumor at 60 mg/kg, ip administered as single dose on 7th day post-tumor implantation; assay type: functional, organism-based; parameters: dose 60 mg/kg; procedure, shortened: as §1
# [19] = Antitumor activity against mouse early Lewis lung carcinoma allografted in BDF1 mouse assessed as increase in host life span at 60 mg/kg, ip administered as single dose on 1 or 2 days post-tumor implantation; assay type: functional; conditions: route intraperitoneal; procedure, shortened: as §6
# [20] = system: Mus musculus; experiment: Antitumor activity against mouse advanced Lewis lung carcinoma allografted in BDF1 mouse assessed as disease cure at 40 mg/kg, ip administered as single dose on 7th day post-tumor implantation measured for 80 days post-drug treatment; assay type: functional, organism-based; parameters: dose 40 mg/kg; procedure, shortened: as §4
# [21] = system: Mus musculus; experiment: Antitumor activity against mouse advanced Lewis lung carcinoma allografted in BDF1 mouse assessed as disease cure at 12 mg/kg, ip administered as single dose on 7th day post-tumor implantation measured for 80 days post-drug treatment; assay type: functional, organism-based; parameters: dose 12 mg/kg; procedure, shortened: as §1
# [22] = Antitumor activity against mouse advanced Lewis lung carcinoma allografted in BDF1 mouse assessed as increase in host life span at 12 mg/kg, ip administered as single dose on 7th day post-tumor implantation; assay type: functional; conditions: route intraperitoneal; procedure, shortened: as §4
# [23] = system: L1210; experiment: Antitumor activity against mouse L1210 cells allografted in ip dosed mouse assessed as disease cure administered as single dose; assay type: functional, organism-based
# [24] = system: Mus musculus; experiment: Antitumor activity against mouse advanced Lewis lung carcinoma allografted in BDF1 mouse assessed as complete regression of established tumor at 18 mg/kg, ip administered as single dose on 7th day post-tumor implantation; assay type: functional, organism-based; parameters: dose 18 mg/kg; procedure, shortened: as §1
# [25] = system: Mus musculus; experiment: Antitumor activity against mouse advanced Lewis lung carcinoma allografted in BDF1 mouse assessed as complete regression of established tumor at 12 mg/kg, ip administered as single dose on 7th day post-tumor implantation; assay type: functional, organism-based; parameters: dose 12 mg/kg; procedure, shortened: as §1
# [26] = system: Mus musculus; experiment: Antitumor activity against mouse advanced Lewis lung carcinoma allografted in BDF1 mouse assessed as disease cure at 18 mg/kg, ip administered as single dose on 7th day post-tumor implantation measured for 80 days post-drug treatment; assay type: functional, organism-based; parameters: dose 18 mg/kg; procedure, shortened: as §1
# [27] = Antitumor activity against mouse advanced Lewis lung carcinoma allografted in BDF1 mouse assessed as increase in host life span at 18 mg/kg, ip administered as single dose on 7th day post-tumor implantation; assay type: functional; conditions: route intraperitoneal; procedure, shortened: as §4
compound,measurement,setting,value
O=NN(CCCl)C(=O)N[C@H]1C(O)O[C@H](CO)[C@@H](O)[C@@H]1O (stereo not given in full) [CHLOROZOTOCIN],Activity,[1],inactive
same,Activity,[2],inactive
same,ILS at 13 mg/kg,[3],25%
same,Activity,[4],inactive
same,Ratio,[5],0.4
same,inhibition,[6],inactive
same,inhibition,[7],inactive
same,Activity,[8],inactive
same,ILS,[9],>25%
O=NN(CCCl)C(=O)N[C@H]1CC[C@H](CCl)CC1,Activity,[1],inactive
same,Activity,[10],10%
same,Time,[11],4.3 days
same,Time,[12],5.2 days
same,Ratio,[5],0.6
same,ILS at 40 mg/kg,[13],51%
same,Activity,[14],inactive
same,inhibition,[15],inactive
same,inhibition,[7],inactive
same,ILS at 40 mg/kg,[16],74%
same,ILS at 60 mg/kg,[17],109%
same,inhibition,[18],inactive
same,ILS at 60 mg/kg,[19],87%
same,Activity,[20],inactive
same,ILS,[9],>25%
CC(=O)OC[C@H]1CC[C@H](NC(=O)N(CCCl)N=O)CC1,Activity,[1],inactive
same,Activity,[10],10%
same,Activity,[21],inactive
same,ILS at 12 mg/kg,[22],26%
same,Activity,[23],inactive
same,inhibition,[24],inactive
same,inhibition,[25],inactive
same,inhibition,[7],inactive
same,Activity,[26],inactive
same,ILS,[9],>25%
same,ILS at 18 mg/kg,[27],65%
